Measured values as given in PubChem BioAssay AID2465 (Broad Institute, 2010).
Hit rate of the full screen: of about 24,000 compounds, fewer than 10 were called active. Rule as the data show it: active = caspase activation above about 5.9%; inconclusive = no clear call, values can overlap the other calls; inactive = below about 2.2%. The list is a sample of the results.

Experiment: Bcl2-A1 antagonists releasing BIM, apoptosis – cell-based, luminescence, HTS, two replicates, primary screen (AID 2465)
Settings: MEF A1-2A-BIM cells, caspase-Glo luminescence, 3 h; hits give high values; percent of clofoctol response, DMSO zero; concentration not given here
Method in brief: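 Material: A1-2A-BIM-expressing MEF cells. Buffer or medium: RPMI-1640 plus 10% FBS. Incubation: cells settled overnight, compound exposure 3 h at 37 °C, 5% CO2. Signal: Caspase-Glo 3/7 luminescence, 1 h at room temperature.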

Caspase activation, inactive:
C[C@H]1CCCCO[C@H](CN(C)C(=O)Nc2ccccc2)[C@@H](C)CN([C@@H](C)CO)C(=O)c2cc(NC(=O)c3ccncc3)ccc2O1 0.525%
Cc1ccc(S(=O)(=O)Nc2ccc3c(c2)C(=O)N([C@@H](C)CO)C[C@H](C)[C@@H](CN(C)C(=O)Cc2ccccc2)OCCCC[C@H](C)O3)cc1 -0.949%
C[C@@H]1CN([C@H](C)CO)C(=O)c2cccc(NC(=O)Nc3ccccc3)c2O[C@H]1CN(C)S(C)(=O)=O -0.29%
Cc1ccccc1CN(C)C[C@H]1OCc2cn(nn2)CCCC(=O)N([C@@H](C)CO)C[C@H]1C -0.00464%
C[C@H](CO)N1C[C@H](C)[C@@H](CN(C)S(=O)(=O)c2cccs2)OCCCC[C@H](C)Oc2ccc(NS(=O)(=O)c3ccccc3)cc2C1=O 0.384%
C[C@@H]1CCCCO[C@H](CN(C)Cc2ccccc2)[C@H](C)CN([C@@H](C)CO)C(=O)c2cc(NC(=O)Nc3cccc4ccccc34)ccc2O1 -0.203%
O=C(CCCCCC(=O)Nc1ccccc1O)N/N=C/c1ccc(Br)o1 0.454%
C[C@H](CO)N1C[C@H](C)[C@H](CN(C)Cc2ccc(C(=O)O)cc2)OCc2cn(nn2)CCCC1=O 0.235%
C[C@@H]1CN([C@@H](C)CO)C(=O)c2cc(NC(=O)Nc3ccccc3)ccc2O[C@@H]1CN(C)Cc1ccccc1 -0.201%
CC(C)NC(=O)N(C)C[C@H]1OCCCC[C@H](C)Oc2ccc(NS(=O)(=O)c3cccs3)cc2C(=O)N([C@H](C)CO)C[C@@H]1C 1.03%
COc1ccc(NC(=O)N(C)C[C@@H]2Oc3ccc(NS(=O)(=O)c4ccc(OC)cc4)cc3CC(=O)N([C@H](C)CO)C[C@H]2C)cc1 0.4%
COc1ccc(S(=O)(=O)Nc2cccc3c2O[C@@H](CN(C)C(=O)Nc2cccc4ccccc24)[C@H](C)CN([C@@H](C)CO)C3=O)cc1 -1.43%
C[C@H](O)[C@H](O)[C@@H](O)[C@@H](O)/C=N/NC(=O)CCCCCC(=O)Nc1ccccc1O 0.323%
C[C@@H]1CN([C@@H](C)CO)C(=O)c2cc(NC(=O)Cc3ccccc3)ccc2O[C@@H](C)CCCCO[C@H]1CN(C)C(=O)Cc1ccccc1 1.05%
Cc1noc(C)c1S(=O)(=O)N(C)C[C@@H]1OCCCC[C@H](C)Oc2ccc(NC(=O)Nc3ccc4c(c3)OCO4)cc2C(=O)N([C@H](C)CO)C[C@@H]1C -0.0337%
O=C(CCCCCCC(=O)Nc1ccccc1O)N/N=C/c1ccc(Oc2ccccc2)cc1 0.474%
O=C(NO)c1ccc(C(=O)N/N=C/c2ccc(Br)cc2)cc1 -0.637%
CC(C)NC(=O)Nc1ccc2c(c1)C(=O)N([C@@H](C)CO)C[C@H](C)[C@H](CN(C)C(=O)NC1CCCCC1)OCCCC[C@@H](C)O2 0.925%
C[C@@H]1CN([C@H](C)CO)C(=O)c2cc(NC(=O)c3ccncc3)ccc2O[C@@H](C)CCCCO[C@@H]1CN(C)CC1CC1 -1.05%
C[C@H]1CCCCO[C@H](CN(C)CC2CC2)[C@@H](C)CN([C@@H](C)CO)C(=O)c2cc(NC(=O)CCC(F)(F)F)ccc2O1 -0.204%
C[C@@H]1CCCCO[C@@H](CN(C)S(=O)(=O)c2cccs2)[C@@H](C)CN([C@@H](C)CO)C(=O)c2cc(NS(=O)(=O)c3ccc(F)cc3)ccc2O1 0.628%
C[C@@H]1CCCCO[C@H](CN(C)Cc2ccc(C(F)(F)F)cc2)[C@@H](C)CN([C@@H](C)CO)C(=O)c2cc(NC(=O)c3ccncc3)ccc2O1 -0.085%
C[C@@H]1CCCCO[C@@H](CN(C)S(=O)(=O)c2ccc(F)cc2)[C@@H](C)CN([C@@H](C)CO)C(=O)c2cc(NC(=O)Nc3ccc4c(c3)OCO4)ccc2O1 -0.312%
C[C@H]1CN([C@@H](C)CO)C(=O)Cc2cc(NC(=O)Cn3cnnn3)ccc2O[C@H]1CN(C)CC1CC1 -0.754%
Cc1ccc(S(=O)(=O)N(C)C[C@H]2OCCCC[C@H](C)Oc3ccc(N(C)C)cc3C(=O)N([C@H](C)CO)C[C@@H]2C)cc1 0.228%
C[C@@H]1CN([C@H](C)CO)C(=O)c2cc(NS(=O)(=O)c3ccccc3)ccc2O[C@H]1CN(C)S(=O)(=O)c1cccs1 -0.323%
COc1ccc(S(=O)(=O)Nc2ccc3c(c2)C(=O)N([C@H](C)CO)C[C@@H](C)[C@@H](CN(C)CC2CCCCC2)O3)cc1 -0.24%
CC(C)NC(=O)N(C)C[C@@H]1Oc2ccc(NC(=O)Cn3cnnn3)cc2CC(=O)N([C@H](C)CO)C[C@H]1C 1.87%
COc1cc(OC)c(/C=N/NC(=O)CCCCCCC(=O)Nc2ccccc2O)c(OC)c1 -0.41%
C[C@@H]1CCCCO[C@@H](CN(C)Cc2ccncc2)[C@@H](C)CN([C@H](C)CO)C(=O)c2cc(NS(=O)(=O)c3cccs3)ccc2O1 -0.367%
C[C@@H]1CN([C@H](C)CO)C(=O)Cc2cc(NC(=O)Nc3ccc4c(c3)OCO4)ccc2O[C@H]1CN(C)Cc1ccc(C(F)(F)F)cc1 1.47%
COc1ccc(S(=O)(=O)N(C)C[C@@H]2OCCCC[C@H](C)Oc3ccc(NC(=O)Nc4ccccc4)cc3C(=O)N([C@@H](C)CO)C[C@H]2C)cc1 0.213%
C[C@@H]1CN([C@@H](C)CO)C(=O)CCCn2nncc2CO[C@H]1CN(C)C(=O)CCCN(C)C -0.0755%
COc1ccc(NC(=O)Nc2ccc3c(c2)C(=O)N([C@@H](C)CO)C[C@@H](C)[C@@H](CN(C)S(=O)(=O)c2ccc(C)cc2)OCCCC[C@H](C)O3)cc1 -0.213%
COc1ccc(S(=O)(=O)Nc2ccc3c(c2)CC(=O)N([C@@H](C)CO)C[C@H](C)[C@@H](CN(C)Cc2ccc(C(=O)O)cc2)O3)cc1 1%
